Data taken from ChEMBL document CHEMBL4689842, “EUbOPEN Chemogenomics Library wave 1” (2021).

Test system: HEK-293T
Experiment: Multiplex assay against HEK293T;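 for Population Tubulin-Different-Phenotype (%): share of the cells with healthy nuclei that show this phenotype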
Format: toxicity, cell-based
Conditions: human
Outline: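 Cells stained live at seeding with Hoechst33342, BioTracker Green Microtubule Cytoskeleton Dye, MitoTracker Red and Annexin V Alexa Fluor 680 were imaged on a CQ1 microscope at 37°C and 5% CO2 after compound addition. Their classification by CellPathfinder machine-learning gating ran from Hoechst high-intensity objects versus normal cells, to healthy, pyknosed or fragmented nuclei among normal cells, to mitotic or apoptotic among pyknosed cells. Tubulin, mitochondrial-mass and membrane-permeability phenotypes are per cents of healthy-nucleus cells.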

[1] = 12 h, 1 µM, compound concentration 1 uM, replicate 1
[2] = 12 h, 1 µM, compound concentration 1 uM, replicate 2
[3] = 12 h, 10 µM, compound concentration 10 uM, replicate 1
[4] = 12 h, 10 µM, compound concentration 10 uM, replicate 2
[5] = 24 h, 1 µM, compound concentration 1 uM, replicate 1
[6] = 24 h, 1 µM, compound concentration 1 uM, replicate 2
[7] = 24 h, 10 µM, compound concentration 10 uM, replicate 1
[8] = 24 h, 10 µM, compound concentration 10 uM, replicate 2
[9] = 48 h, 1 µM, compound concentration 1 uM, replicate 1
[10] = 48 h, 1 µM, compound concentration 1 uM, replicate 2
[11] = 48 h, 10 µM, compound concentration 10 uM, replicate 1
[12] = 48 h, 10 µM, compound concentration 10 uM, replicate 2

## CNc1nc(NCc2ccc(NS(C)(=O)=O)cc2Cl)cc(-c2ccccn2)n1
[1]
  Population Apoptotic (%): 52%
  Population Fragmented Nuclei (%): 18%
  Population Healthy Nuclei (%): 36%
  Population Hoechst High Intensity Objects (%): 17%
  Population Membrane Permeable-Phenotype (%): 3%
  Population Mitochondria Different-Phenotype (%): 75%
  Population Mitotic Cells (%): 48%
  Population Normal (%): 82%
  Population Pyknosed Nuclei (%): 44%
  Population Tubulin-Different-Phenotype (%): 38%
  Total Cell Count: 203
[2]
  Population Apoptotic (%): 14%
  Population Fragmented Nuclei (%): 6%
  Population Healthy Nuclei (%): 43%
  Population Hoechst High Intensity Objects (%): 2%
  Population Membrane Permeable-Phenotype (%): 6%
  Population Mitochondria Different-Phenotype (%): 18%
  Population Mitotic Cells (%): 85%
  Population Normal (%): 97%
  Population Pyknosed Nuclei (%): 50%
  Population Tubulin-Different-Phenotype (%): 23%
  Total Cell Count: 273
[3]
  Population Apoptotic (%): 60%
  Population Fragmented Nuclei (%): 9%
  Population Healthy Nuclei (%): 25%
  Population Hoechst High Intensity Objects (%): 14%
  Population Mitochondria Different-Phenotype (%): 95%
  Population Mitotic Cells (%): 39%
  Population Normal (%): 85%
  Population Pyknosed Nuclei (%): 65%
  Population Tubulin-Different-Phenotype (%): 92%
  Total Cell Count: 190
[4]
  Population Apoptotic (%): 25%
  Population Fragmented Nuclei (%): 4%
  Population Healthy Nuclei (%): 18%
  Population Hoechst High Intensity Objects (%): 4%
  Population Membrane Permeable-Phenotype (%): 0%
  Population Mitochondria Different-Phenotype (%): 50%
  Population Mitotic Cells (%): 74%
  Population Normal (%): 95%
  Population Pyknosed Nuclei (%): 76%
  Population Tubulin-Different-Phenotype (%): 73%
  Total Cell Count: 189
[5]
  Population Apoptotic (%): 55%
  Population Fragmented Nuclei (%): 16%
  Population Healthy Nuclei (%): 52%
  Population Hoechst High Intensity Objects (%): 18%
  Population Membrane Permeable-Phenotype (%): 0%
  Population Mitochondria Different-Phenotype (%): 50%
  Population Mitotic Cells (%): 45%
  Population Normal (%): 81%
  Population Pyknosed Nuclei (%): 31%
  Population Tubulin-Different-Phenotype (%): 25%
  Total Cell Count: 234
[6]
  Population Apoptotic (%): 16%
  Population Fragmented Nuclei (%): 4%
  Population Healthy Nuclei (%): 57%
  Population Hoechst High Intensity Objects (%): 5%
  Population Membrane Permeable-Phenotype (%): 7%
  Population Mitochondria Different-Phenotype (%): 14%
  Population Mitotic Cells (%): 83%
  Population Normal (%): 94%
  Population Pyknosed Nuclei (%): 37%
  Population Tubulin-Different-Phenotype (%): 31%
  Total Cell Count: 355
[7]
  Population Apoptotic (%): 63%
  Population Fragmented Nuclei (%): 10%
  Population Healthy Nuclei (%): 29%
  Population Hoechst High Intensity Objects (%): 14%
  Population Membrane Permeable-Phenotype (%): 0%
  Population Mitochondria Different-Phenotype (%): 95%
  Population Mitotic Cells (%): 36%
  Population Normal (%): 85%
  Population Pyknosed Nuclei (%): 60%
  Population Tubulin-Different-Phenotype (%): 87%
  Total Cell Count: 193
[8]
  Population Apoptotic (%): 34%
  Population Fragmented Nuclei (%): 3%
  Population Healthy Nuclei (%): 25%
  Population Hoechst High Intensity Objects (%): 6%
  Population Mitochondria Different-Phenotype (%): 88%
  Population Mitotic Cells (%): 65%
  Population Normal (%): 93%
  Population Pyknosed Nuclei (%): 71%
  Population Tubulin-Different-Phenotype (%): 95%
  Total Cell Count: 177
[9]
  Population Apoptotic (%): 47%
  Population Fragmented Nuclei (%): 15%
  Population Healthy Nuclei (%): 64%
  Population Hoechst High Intensity Objects (%): 8%
  Population Membrane Permeable-Phenotype (%): 2%
  Population Mitochondria Different-Phenotype (%): 24%
  Population Mitotic Cells (%): 52%
  Population Normal (%): 91%
  Population Pyknosed Nuclei (%): 19%
  Population Tubulin-Different-Phenotype (%): 18%
  Total Cell Count: 336
[10]
  Population Apoptotic (%): 14%
  Population Fragmented Nuclei (%): 5%
  Population Healthy Nuclei (%): 76%
  Population Hoechst High Intensity Objects (%): 3%
  Population Membrane Permeable-Phenotype (%): 5%
  Population Mitochondria Different-Phenotype (%): 7%
  Population Mitotic Cells (%): 85%
  Population Normal (%): 96%
  Population Pyknosed Nuclei (%): 18%
  Population Tubulin-Different-Phenotype (%): 26%
  Total Cell Count: 601
[11]
  Population Apoptotic (%): 74%
  Population Fragmented Nuclei (%): 15%
  Population Healthy Nuclei (%): 29%
  Population Hoechst High Intensity Objects (%): 16%
  Population Membrane Permeable-Phenotype (%): 2%
  Population Mitochondria Different-Phenotype (%): 85%
  Population Mitotic Cells (%): 25%
  Population Normal (%): 83%
  Population Pyknosed Nuclei (%): 54%
  Population Tubulin-Different-Phenotype (%): 93%
  Total Cell Count: 189
[12]
  Population Apoptotic (%): 61%
  Population Fragmented Nuclei (%): 5%
  Population Healthy Nuclei (%): 26%
  Population Hoechst High Intensity Objects (%): 5%
  Population Membrane Permeable-Phenotype (%): 7%
  Population Mitochondria Different-Phenotype (%): 76%
  Population Mitotic Cells (%): 38%
  Population Normal (%): 94%
  Population Pyknosed Nuclei (%): 67%
  Population Tubulin-Different-Phenotype (%): 82%
  Total Cell Count: 202
